In brackets after ≈: the same amount, converted by molar mass.
Experiments:
Type in all cases: functional
Bacteroides fragilis [1] = test: Antimicrobial activity against beta lactamase-positive Bacteroides fragilis isolated from intra-abdominal infection and pelvic inflammatory disease patients after 48 hrs by agar dilution method
Outline: (§1)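 CLSI agar dilution on brucella blood agar supplemented with laked sheep blood, hemin and vitamin K. Inocula of about 1 × 10^5 CFU/spot were applied by Steers replicator, and plates were incubated 48 h at 35°C in an anaerobic glove box. MIC was the concentration giving marked growth reduction versus the anaerobic control plate. QC strains were included each run, and β-lactamase was detected by Cefinase disk.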

Anaerococcus prevotii = test: Antimicrobial activity against Anaerococcus prevotii isolated from intra-abdominal infection and pelvic inflammatory disease patients after 48 hrs by agar dilution method; outline: as §1
[2] = tested on: Paraclostridium bifermentans; test: Antimicrobial activity against Clostridium bifermentans isolated from intra-abdominal infection and pelvic inflammatory disease patients after 48 hrs by agar dilution method; outline: as §1
[3] = tested on: Bacteroides thetaiotaomicron; test: Bactericidal activity against beta lactamase-positive Bacteroides thetaiotaomicron isolated from intra-abdominal infection and pelvic inflammatory disease patients assessed as bacterial killing at MIC after 24 hrs by time kill analysis
Outline: (§2)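 Macrodilution time-kill in prereduced brucella broth with 5% laked horse blood, hemin 5 μg/ml and vitamin K1 1 μg/ml, at final inoculum 10^6–10^7 CFU/ml. […] Viable counts were taken at 6, 12, 24 and 48 h on plates incubated 48 h anaerobically. 99.9% kill was taken as bactericidal.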

[4] = tested on: Porphyromonas asaccharolytica; test: Antimicrobial activity against Porphyromonas asaccharolyticus isolated from intra-abdominal infection and pelvic inflammatory disease patients after 48 hrs by agar dilution method; outline: as §1
Bacteroides fragilis [5] = test: Bactericidal activity against beta lactamase-positive Bacteroides fragilis isolated from intra-abdominal infection and pelvic inflammatory disease patients assessed as bacterial killing at MIC after 24 hrs by time kill analysis; outline: as §2
Clostridium perfringens [6] = test: Antimicrobial activity against Clostridium perfringens isolated from intra-abdominal infection and pelvic inflammatory disease patients after 48 hrs by time kill analysis
Outline: (§3)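 Macrodilution in prereduced brucella broth with 5% laked horse blood cells, 5 μg/ml hemin and 1 μg/ml vitamin K1. Final inoculum 10^6 to 10^7 CFU/ml, prepared inside the anaerobe chamber. Vials incubated 48 h at 35°C in a shaking water bath. MIC read by inspecting the time-kill tubes, alongside an antibiotic-free growth control.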

[7] = tested on: Bacteroides thetaiotaomicron; test: Antimicrobial activity against beta lactamase-positive Bacteroides thetaiotaomicron isolated from intra-abdominal infection and pelvic inflammatory disease patients after 48 hrs by time kill analysis
Outline: (§4)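 The MIC was read by inspecting macrodilution time-kill tubes. Vials held prereduced brucella broth with 5% laked horse blood cells, hemin 5 μg/ml and vitamin K1 1 μg/ml. Final inoculum was 10^6–10^7 CFU/ml, prepared inside the anaerobe chamber. Vials were incubated 48 h at 35°C in a shaking water bath.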

Prevotella intermedia [8] = test: Bactericidal activity against beta lactamase-positive Prevotella intermedia isolated from intra-abdominal infection and pelvic inflammatory disease patients assessed as bacterial killing at MIC after 24 hrs by time kill analysis
Outline: (§5)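 Anaerobic macrodilution time-kill. Inoculum from brucella blood plates, prepared and diluted in prereduced brucella broth inside the anaerobe chamber. Final 10^6 to 10^7 CFU/ml in prereduced brucella broth with 5% laked horse blood cells, 5 μg/ml hemin and 1 μg/ml vitamin K1. […] Shaken at 35°C for 48 h. Viable counts taken at 6, 12, 24 and 48 h. 99.9% kill taken as bactericidal.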

Finegoldia magna = test: Antimicrobial activity against beta lactamase-positive Finegoldia magna isolated from intra-abdominal infection and pelvic inflammatory disease patients after 48 hrs by time kill analysis; outline: as §4
Prevotella nigrescens = test: Antimicrobial activity against beta lactamase-positive Prevotella nigrescens isolated from intra-abdominal infection and pelvic inflammatory disease patients after 48 hrs by agar dilution method; outline: as §1
Prevotella corporis = test: Antimicrobial activity against beta lactamase-positive Prevotella corporis isolated from intra-abdominal infection and pelvic inflammatory disease patients after 48 hrs by agar dilution method; outline: as §1
[9] = tested on: Prevotella melaninogenica; test: Antimicrobial activity against beta lactamase-positive Prevotella melaninogenica isolated from intra-abdominal infection and pelvic inflammatory disease patients after 48 hrs by agar dilution method; outline: as §1
Clostridium perfringens [10] = test: Bactericidal activity against Clostridium perfringens isolated from intra-abdominal infection and pelvic inflammatory disease patients assessed as bacterial killing at 2 times MIC after 48 hrs by time kill analysis
Outline: (§6)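 Time-kill in prereduced brucella broth with 5% laked horse blood cells, hemin and vitamin K1. […] Viable counts taken at 6, 12, 24 and 48 h, plates incubated 48 h anaerobically. Kill scored as 90%, 99% or 99.9%; 99.9% defines bactericidal.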

Fusobacterium mortiferum = test: Antimicrobial activity against beta lactamase-positive Fusobacterium mortiferum isolated from intra-abdominal infection and pelvic inflammatory disease patients after 48 hrs by agar dilution method; outline: as §1
[11] = tested on: Paeniclostridium sordellii; test: Antimicrobial activity against Clostridium sordellii isolated from intra-abdominal infection and pelvic inflammatory disease patients after 48 hrs by agar dilution method; settings: Paraclostridium sordellii; outline: as §1
[12] = tested on: Fusobacterium necrophorum; test: Antimicrobial activity against Fusobacterium necrophorum isolated from intra-abdominal infection and pelvic inflammatory disease patients after 48 hrs by agar dilution method; outline: as §1
[13] = tested on: Parabacteroides distasonis; test: Antimicrobial activity against beta lactamase-positive Bacteroides distasonis isolated from intra-abdominal infection and pelvic inflammatory disease patients after 48 hrs by agar dilution method; outline: as §1
Prevotella intermedia [14] = test: Bactericidal activity against beta lactamase-positive Prevotella intermedia isolated from intra-abdominal infection and pelvic inflammatory disease patients assessed as bacterial killing at 2 times MIC after 48 hrs by time kill analysis; outline: as §5
Clostridioides difficile [15] = test: Antimicrobial activity against Clostridium difficile isolated from intra-abdominal infection and pelvic inflammatory disease patients after 48 hrs by time kill analysis; outline: as §3
Clostridium perfringens [16] = test: Bactericidal activity against Clostridium perfringens isolated from intra-abdominal infection and pelvic inflammatory disease patients assessed as bacterial killing at MIC after 24 hrs by time kill analysis; outline: as §6
Prevotella denticola = test: Antimicrobial activity against beta lactamase-positive Prevotella denticola isolated from intra-abdominal infection and pelvic inflammatory disease patients after 48 hrs by agar dilution method; outline: as §1
[17] = tested on: Peptostreptococcus anaerobius; test: Antimicrobial activity against Peptostreptococcus anaerobius isolated from intra-abdominal infection and pelvic inflammatory disease patients after 48 hrs by agar dilution method; outline: as §1
Clostridioides difficile [18] = test: Antimicrobial activity against Clostridium difficile isolated from intra-abdominal infection and pelvic inflammatory disease patients after 48 hrs by agar dilution method; outline: as §1
[Clostridium] innocuum = Antimicrobial activity against Clostridium innocuum isolated from intra-abdominal infection and pelvic inflammatory disease patients after 48 hrs by agar dilution method; outline: as §1
Porphyromonas levii = test: Antimicrobial activity against Porphyromonas levii isolated from intra-abdominal infection and pelvic inflammatory disease patients after 48 hrs by agar dilution method; outline: as §1
Prevotella bivia = test: Antimicrobial activity against beta lactamase-positive Prevotella bivia isolated from intra-abdominal infection and pelvic inflammatory disease patients after 48 hrs by agar dilution method; outline: as §1
Bacteroides ovatus = test: Antimicrobial activity against beta lactamase-positive Bacteroides ovatus isolated from intra-abdominal infection and pelvic inflammatory disease patients after 48 hrs by agar dilution method; outline: as §1

C[C@@H](O)[C@H]1C(=O)N2C(C(=O)O)=C(S[C@@H]3CN[C@H](CNS(N)(=O)=O)C3)[C@H](C)[C@H]12 [DORIPENEM]
MIC50 (Bacteroides fragilis [1]): 0.25 µg/mL (≈ 0.595 µM) | MIC90 (Bacteroides fragilis [1]): 1 µg/mL (≈ 2.38 µM) | MIC (Anaerococcus prevotii): 0.03 µg/mL (≈ 0.0713 µM) | MIC [2]: 0.06 µg/mL (≈ 0.143 µM) | Activity [3]: 90% | MIC [4]: ≤ 0.016 µg/mL | Activity (Bacteroides fragilis [5]): 90% | MIC (Clostridium perfringens [6]): 0.03 µg/mL (≈ 0.0713 µM) | MIC [7]: 0.25 µg/mL (≈ 0.595 µM) | Activity (Prevotella intermedia [8]): 90% | MIC (Finegoldia magna): 0.06 µg/mL (≈ 0.143 µM) | MIC50 (Prevotella nigrescens): 0.03 µg/mL (≈ 0.0713 µM) | MIC90 (Prevotella nigrescens): 0.06 µg/mL (≈ 0.143 µM) | MIC (Prevotella corporis): 0.03 µg/mL (≈ 0.0713 µM) | MIC50 (Prevotella corporis): 0.03 µg/mL (≈ 0.0713 µM) | MIC90 (Prevotella corporis): 0.06 µg/mL (≈ 0.143 µM) | MIC50 [9]: 0.03 µg/mL (≈ 0.0713 µM) | MIC90 [9]: 0.06 µg/mL (≈ 0.143 µM) | Activity (Clostridium perfringens [10]): 99% | MIC50 (Fusobacterium mortiferum): 0.25 µg/mL (≈ 0.595 µM) | MIC90 (Fusobacterium mortiferum): 1 µg/mL (≈ 2.38 µM) | MIC [11]: 0.03 µg/mL (≈ 0.0713 µM) | MIC [12]: ≤ 0.016 µg/mL | MIC50 [12]: ≤ 0.016 µg/mL | MIC90 [12]: 0.25 µg/mL (≈ 0.595 µM) | MIC50 [13]: 0.5 µg/mL (≈ 1.19 µM) | MIC90 [13]: 1 µg/mL (≈ 2.38 µM) | Activity (Prevotella intermedia [14]): 99% | MIC (Clostridioides difficile [15]): 1 µg/mL (≈ 2.38 µM) | Activity (Clostridium perfringens [16]): 90% | MIC50 (Prevotella denticola): 0.03 µg/mL (≈ 0.0713 µM) | MIC90 (Prevotella denticola): 0.125 µg/mL (≈ 0.297 µM) | MIC50 [17]: 0.25 µg/mL (≈ 0.595 µM) | MIC90 [17]: 2 µg/mL (≈ 4.76 µM) | MIC50 (Clostridioides difficile [18]): 2 µg/mL (≈ 4.76 µM) | MIC90 (Clostridioides difficile [18]): 4 µg/mL (≈ 9.51 µM) | MIC ([Clostridium] innocuum): 1 µg/mL (≈ 2.38 µM) | MIC50 ([Clostridium] innocuum): 1 µg/mL (≈ 2.38 µM) | MIC (Porphyromonas levii): 0.03 µg/mL (≈ 0.0713 µM) | MIC (Prevotella bivia): 0.06 µg/mL (≈ 0.143 µM) | MIC50 (Prevotella bivia): 0.06 µg/mL (≈ 0.143 µM) | MIC90 (Prevotella bivia): 0.125 µg/mL (≈ 0.297 µM) | MIC (Bacteroides ovatus): 0.25 µg/mL (≈ 0.595 µM) | MIC50 (Bacteroides ovatus): 0.25 µg/mL (≈ 0.595 µM) | MIC90 (Bacteroides ovatus): 1 µg/mL (≈ 2.38 µM)

C[C@@H](O)[C@H]1C(=O)N2C(C(=O)O)=C(SCCNC=N)C[C@H]12 [IMIPENEM ANHYDROUS]
MIC50 (Bacteroides fragilis [1]): 0.125 µg/mL (≈ 0.418 µM) | MIC90 (Bacteroides fragilis [1]): 0.25 µg/mL (≈ 0.835 µM) | MIC (Anaerococcus prevotii): ≤ 0.016 µg/mL | MIC [2]: 0.25 µg/mL (≈ 0.835 µM) | Activity [3]: 90% | MIC [4]: ≤ 0.016 µg/mL | Activity (Bacteroides fragilis [5]): 90% | MIC (Clostridium perfringens [6]): 0.06 µg/mL (≈ 0.2 µM) | MIC [7]: 0.25 µg/mL (≈ 0.835 µM) | Activity (Prevotella intermedia [8]): 90% | MIC (Finegoldia magna): 0.06 µg/mL (≈ 0.2 µM) | MIC50 (Prevotella nigrescens): 0.03 µg/mL (≈ 0.1 µM) | MIC90 (Prevotella nigrescens): 0.03 µg/mL (≈ 0.1 µM) | MIC50 (Prevotella corporis): 0.03 µg/mL (≈ 0.1 µM) | MIC90 (Prevotella corporis): 0.06 µg/mL (≈ 0.2 µM) | MIC50 [9]: 0.03 µg/mL (≈ 0.1 µM) | MIC90 [9]: 0.03 µg/mL (≈ 0.1 µM) | Activity (Clostridium perfringens [10]): 99% | MIC50 (Fusobacterium mortiferum): 1 µg/mL (≈ 3.34 µM) | MIC90 (Fusobacterium mortiferum): 1 µg/mL (≈ 3.34 µM) | MIC [11]: 0.125 µg/mL (≈ 0.418 µM) | MIC [12]: ≤ 0.016 µg/mL | MIC50 [12]: ≤ 0.016 µg/mL | MIC90 [12]: 0.25 µg/mL (≈ 0.835 µM) | MIC50 [13]: 0.5 µg/mL (≈ 1.67 µM) | MIC90 [13]: 1 µg/mL (≈ 3.34 µM) | Activity (Prevotella intermedia [14]): 99% | MIC (Clostridioides difficile [15]): 4 µg/mL (≈ 13.4 µM) | Activity (Clostridium perfringens [16]): 90% | MIC50 (Prevotella denticola): 0.03 µg/mL (≈ 0.1 µM) | MIC90 (Prevotella denticola): 0.06 µg/mL (≈ 0.2 µM) | MIC [17]: 0.06 µg/mL (≈ 0.2 µM) | MIC50 [17]: 0.06 µg/mL (≈ 0.2 µM) | MIC90 [17]: 1 µg/mL (≈ 3.34 µM) | MIC50 (Clostridioides difficile [18]): 8 µg/mL (≈ 26.7 µM) | MIC90 (Clostridioides difficile [18]): 8 µg/mL (≈ 26.7 µM) | MIC ([Clostridium] innocuum): 1 µg/mL (≈ 3.34 µM) | MIC50 ([Clostridium] innocuum): 1 µg/mL (≈ 3.34 µM) | MIC (Porphyromonas levii): ≤ 0.016 µg/mL | MIC50 (Prevotella bivia): 0.03 µg/mL (≈ 0.1 µM) | MIC90 (Prevotella bivia): 0.06 µg/mL (≈ 0.2 µM) | MIC50 (Bacteroides ovatus): 0.25 µg/mL (≈ 0.835 µM) | MIC90 (Bacteroides ovatus): 0.5 µg/mL (≈ 1.67 µM)
